Active and inactive are the calls of the source.

These results are taken from ChEMBL document CHEMBL4382263, “Spirostaphylotrichin X from a Marine-Derived Fungus as an Anti-influenza Agent Targeting RNA Polymerase PB2” (J Nat Prod, 2018).

In data set [1] the target is Polymerase basic protein 2 (Influenza A virus (strain A/Puerto Rico/8/1934 H1N1), UniProt P03428). Nature of the data set: Binding affinity to Influenza A virus RNA polymerase PB2 by SPR assay. In outline: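 PB2-cap protein (0.5 μM) immobilised on CM5 chip at pH 5.0. Compound injected at 7.8–125 nM for 180 s at 50 μL/min, 25 °C; chip regenerated with 50 mM NaOH. KD from fitted sensorgrams; reference compound included.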
Chain of Polymerase basic protein 2 (P03428 whole entry): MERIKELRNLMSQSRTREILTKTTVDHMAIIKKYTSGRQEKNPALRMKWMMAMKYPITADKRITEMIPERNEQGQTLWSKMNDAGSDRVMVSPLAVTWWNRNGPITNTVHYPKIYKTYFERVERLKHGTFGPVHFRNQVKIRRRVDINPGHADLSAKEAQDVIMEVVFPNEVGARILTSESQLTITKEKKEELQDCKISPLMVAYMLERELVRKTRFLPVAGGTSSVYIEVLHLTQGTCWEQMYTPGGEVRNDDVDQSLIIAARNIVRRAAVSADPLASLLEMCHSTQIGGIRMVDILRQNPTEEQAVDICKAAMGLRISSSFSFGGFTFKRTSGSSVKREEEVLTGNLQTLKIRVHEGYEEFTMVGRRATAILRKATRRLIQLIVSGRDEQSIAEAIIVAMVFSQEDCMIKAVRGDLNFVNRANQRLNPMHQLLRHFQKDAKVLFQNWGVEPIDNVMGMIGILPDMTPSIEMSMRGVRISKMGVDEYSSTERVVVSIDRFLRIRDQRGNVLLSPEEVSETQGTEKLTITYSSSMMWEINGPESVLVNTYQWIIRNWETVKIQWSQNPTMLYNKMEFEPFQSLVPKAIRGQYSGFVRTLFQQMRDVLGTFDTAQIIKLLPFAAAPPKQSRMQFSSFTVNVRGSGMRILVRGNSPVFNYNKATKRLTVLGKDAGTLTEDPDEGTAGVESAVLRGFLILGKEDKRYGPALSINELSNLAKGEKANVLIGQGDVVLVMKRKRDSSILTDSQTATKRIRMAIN

Data set [2] relates to Influenza A virus (A/Puerto Rico/8/1934(H1N1)). Nature of the data set: Inhibition of RNA-dependent RNA polymerase in Influenza A virus (A/PR/8/34(H1N1)) infected in human 293T cells assessed as reduction in viral RNA level at 10 uM measured at 3 and 6 hrs post infection by RT-PCR method. The data set is classed as cell-based.
For data set [3], the system named is Cynodon dactylon. Nature of the data set: Inhibition of seed germination in Cynodon dactylon at 100 ug/ml after 7 days. The class given is functional, organism-based. The essentials: (§1)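 Ten surface-sterilised seeds per well on agar. Test solution at 100 μg/mL in 5% EtOH added; three wells per sample. Incubated at 20 °C, 12:12 h photoperiod, 7 days; germination scored.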

The test system of data set [4] is OS-RC-2. Nature of the data set: Cytotoxicity against human OS-RC2 cells by MTT assay. The data set is classed as functional, cell-based.
The subject of data set [5] is Influenza A virus. Nature of the data set: Antiviral activity against Influenza A virus (A/PR/8/34(H1N1)) infected in MDCK cells assessed as reduction in virus-induced cytopathic effect by MTT assay. The class given is functional, organism-based. To be noted: A/Puerto Rico/8/1934(H1N1). In outline:
(§2)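 MTT-based cytopathic-effect reduction assay in MDCK cells. Run in triplicate; IC50 reported as mean ± SD.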

In data set [6] the test system is Escherichia coli. Nature of the data set: Antibacterial activity against Escherichia coli ATCC 25922. The data set is classed as functional.
Data set [7] concerns Staphylococcus aureus. Nature of the data set: Antibacterial activity against Staphylococcus aureus subsp. aureus Rosenbach ATCC 25923. The data set is classed as functional.
The subject of data set [8] is ACHN. Nature of the data set: Cytotoxicity against human ACHN cells by MTT assay. The data set is classed as functional, cell-based. (In general: Tetrazolium dyes change colour on reduction, which living cells bring about.)
Data set [9] concerns SGC-7901. Nature of the data set: Cytotoxicity against human SGC7901 cells by MTT assay. The class given is functional, cell-based.
The nature of data set [10]: Antibacterial activity against Pasteurella multocida subsp. multocida ATCC 43137. The data set is classed as functional.
Data set [11] relates to 786-0. Nature of the data set: Cytotoxicity against human 786-O cells by MTT assay. The data set is classed as functional, cell-based.
For data set [12], the system named is Erysipelothrix rhusiopathiae. Nature of the data set: Antibacterial activity against Erysipelothrix rhusiopathiae ATCC 19414. The class given is functional.
Data set [13] relates to HepG2. Nature of the data set: Cytotoxicity against human HepG2 cells by MTT assay. The data set is classed as functional, cell-based.
Data set [14] deals with Arabidopsis thaliana. Nature of the data set: Inhibition of seed germination in Arabidopsis thaliana at 100 ug/ml after 7 days. The data set is classed as functional, organism-based. The essentials:
as §1

Data set [15] has as its system Influenza A virus. Nature of the data set: Antiviral activity against Influenza A virus isolate 690 (H3) infected in MDCK cells assessed as reduction in virus-induced cytopathic effect by MTT assay. The class given is functional, organism-based. In outline: as §2
On the technique in general: Cytopathic effects are the visible damage that an infection or toxin causes in cultured cells.

Data set [16] has as its system Influenza A virus. Nature of the data set: Antiviral activity against Influenza A virus (A/PR/8/34(H1N1)) infected in MDCK cells assessed as reduction in viral NP production at 10 uM measured 10 hrs post infection by Western blot analysis. The data set is classed as functional, organism-based. To be noted: Influenza A virus (A/Puerto Rico/8/1934(H1N1)). In outline:
(§3)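 Compound added to PR8-infected MDCK cells at defined time points covering the first replication cycle. At 10 h postinfection, NP measured by Western blot and HA mRNA by quantitative RT-PCR.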
(Immunoblotting shows a protein as a band on a membrane.)

Data set [17] deals with Polymerase basic protein 2 (Influenza A virus (strain A/Puerto Rico/8/1934 H1N1)) (UniProt P03428). Nature of the data set: Inhibition of fluorescently-labeled m7GTP binding to Influenza A virus RNA polymerase PB2 preincubated for 15 mins followed by m7GTP addition measured after 1 hr by HTRF assay. In outline:
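PB2 protein preincubated with compound at different concentrations for 15 min at RT. Premixed fluorescent probe (m7GTP cap analogue) added; HTRF read after 1 h. Three independent experiments, mean ± SD.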

In data set [18] the test system is Influenza A virus. Nature of the data set: Antiviral activity against Influenza A virus (A/PR/8/34(H1N1)) infected in MDCK cells assessed as reduction in virus-induced cytopathic effect co-treated with viral infection for 30 mins and measured after 48 hrs by MTT assay. The data set is classed as functional, organism-based. To be noted: A/Puerto Rico/8/1934(H1N1). In outline:
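Entire-infection: virus–compound mixture (PR8, MOI 0.01, 30 min at 37 °C) added to MDCK cells. Unabsorbed virus removed; fresh medium with 1 μg/mL TPCK-trypsin plus compound added. Viability by MTT after 48 h.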

For data set [19], the system named is Influenza A virus. Nature of the data set: Antiviral activity against Influenza A virus (A/PR/8/34(H1N1)) infected in MDCK cells assessed as reduction in viral HA mRNA level at 10 uM measured 10 hrs post infection by qRT-PCR analysis. The data set is classed as functional, organism-based. To be noted: Influenza A virus (A/Puerto Rico/8/1934(H1N1)). In outline:
as §3

Data set [20] has as its system Influenza A virus. Nature of the data set: Antiviral activity against Influenza A virus (A/PR/8/34(H1N1)) infected in MDCK cells assessed as reduction in viral NP protein expression after 24 hrs by DAPI staining based fluorescence microscopic method. The data set is classed as functional, organism-based. To be noted: A/Puerto Rico/8/1934(H1N1). In outline:
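MDCK cells infected at MOI 0.01 for 1 h, then given increasing concentrations for 24 h. Fixed in 4% paraformaldehyde and blocked with 3% BSA. Stained with anti-NP (1:200, overnight, 4 °C), then FITC secondary (4 h, RT); DAPI nuclear stain; fluorescence microscopy.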

For data set [21], the system named is Influenza A virus. Nature of the data set: Antiviral activity against Influenza A virus (A/PR/8/34(H1N1)) infected in MDCK cells assessed as reduction in plaque formation after 72 hrs by crystal violet staining based assay. To be noted: A/Puerto Rico/8/1934(H1N1). The class given is functional, organism-based. The essentials: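 MDCK monolayers infected with PR8 at MOI 0.005 for 1 h at 37 °C. Overlay of serum-free MEM with serially diluted compound, 2% microcrystalline cellulose and 1.5 μg/mL trypsin. After 72 h, cells fixed and stained with 4% paraformaldehyde/2% crystal violet for 20 min; plaques assessed.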

The target in data set [22] is Neuraminidase (Influenza A virus (A/Puerto Rico/8/1934(H1N1))) (UniProt P03468). Nature of the data set: Inhibition of Influenza A virus (A/PR/8/34(H1N1)) NA assessed as reduction in viral particle release using 2-(4-methylumbelliferyl)-alpha-D-N-acetylneuraminic acid sodium as substrate preincubated for 30 mins followed by substrate addition and measured for 1 hr by fluorescence assay. The essentials:
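PR8 in reaction buffer mixed with twofold-diluted compound for 30 min at 37 °C. 20 μM MUNANA substrate added for 1 h at 37 °C; stopped with 14 mM NaOH. 4-MU fluorescence read at ex 340/em 440 nm.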

Data set [23] has as its system Influenza A virus. Nature of the data set: Antiviral activity against Influenza A virus (A/PR/8/34(H1N1)) infected in MDCK cells assessed as reduction in viral NP protein expression after 24 hrs by Western blot method. To be noted: A/Puerto Rico/8/1934(H1N1). The data set is classed as functional, organism-based. In outline: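 MDCK monolayers infected with PR8 at MOI 0.01 for 1 h at 37 °C, then given serial dilutions. At 24 h, lysates equalised for protein and run on 10% SDS-PAGE. NP detected with anti-NP (1:1000) and HRP secondary, β-actin as loading control; ECL read-out.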

Data set [24] concerns Influenza A virus H3N2. Nature of the data set: Antiviral activity against Influenza A virus (A/Aichi/2/68(H3N2)) infected in MDCK cells assessed as reduction in virus-induced cytopathic effect by MTT assay. To be noted: A/Aichi/2/1968(H3N2). The data set is classed as functional, organism-based. In outline: as §2
Data set [25] has as its system Influenza A virus. Nature of the data set: Antiviral activity against Influenza A virus (A/PR/8/34(H1N1)) infected in MDCK cells assessed as reduction in virus-induced cytopathic effect pretreated with virus for 30 mins followed by viral infection incubated for 30 mins and measured after 48 hrs by MTT assay. To be noted: A/Puerto Rico/8/1934(H1N1). The data set is classed as functional, organism-based. In outline:
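Preinfection: PR8 (MOI 0.01) mixed with compound for 30 min at 37 °C, then added to MDCK cells for 30 min. Medium replaced with fresh medium containing 1 μg/mL TPCK-trypsin. Viability by MTT after a further 48 h.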

Data set [26] deals with Influenza A virus. Nature of the data set: Antiviral activity against Influenza A virus (A/FM-1/1/47(H1N1)) infected in MDCK cells assessed as reduction in virus-induced cytopathic effect by MTT assay. The data set is classed as functional, organism-based. To be noted: A/Fort Monmouth/1/1947(H1N1). In outline:
as §2

Data set [27] relates to Influenza A virus. Nature of the data set: Antiviral activity against Influenza A virus (A/PR/8/34(H1N1)) infected in MDCK cells assessed as reduction in virus-induced cytopathic effect treated post viral infection for 1 hr and measured after 48 hrs by MTT assay. The class given is functional, organism-based. To be noted: A/Puerto Rico/8/1934(H1N1). In outline:
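Postinfection: infected MDCK cells given increasing concentrations for 1 h at 37 °C, then medium replaced. Viability by MTT after a further 48 h.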

Data set [28] has as its system Influenza A virus. Nature of the data set: Antiviral activity against Influenza A virus (A/PR/8/34(H1N1)) infected in MDCK cells assessed as reduction in viral HA mRNA expression after 24 hrs by qRT-PCR method. The data set is classed as functional, organism-based. To be noted: A/Puerto Rico/8/1934(H1N1). The essentials:
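Infected MDCK cells treated with a concentration series for 24 h. Total RNA reverse-transcribed; viral HA mRNA quantified by qRT-PCR with GAPDH as internal control. Triplicate, mean ± SD.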

A short description of data set [29]: Cytotoxicity against MDCK cells by MTT assay. The class given is cell-based, Canis lupus familiaris. To be noted: dog. In outline:
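MDCK viability measured by MTT at concentrations up to 200 μM. Run in triplicate; CC50 reported.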

The target of data set [30] is Hemagglutinin (Influenza A virus (A/Puerto Rico/8/1934(H1N1))) (UniProt P03452). Nature of the data set: Inhibition of Influenza A virus (A/PR/8/34(H1N1)) HA-mediated chicken erythrocytes hemagglutination preincubated for 30 mins followed by erythrocytes addition and measured for 1 hr. In outline: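 Twofold serial compound dilutions mixed with PR8 at different titres for 30 min at RT. 0.5% chicken erythrocytes added; read after 1 h at 37 °C. Virus diluent without compound as negative control, PBS as blank.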
Chain of Hemagglutinin (Influenza A virus (A/Puerto Rico/8/1934(H1N1))) (P03452 whole entry): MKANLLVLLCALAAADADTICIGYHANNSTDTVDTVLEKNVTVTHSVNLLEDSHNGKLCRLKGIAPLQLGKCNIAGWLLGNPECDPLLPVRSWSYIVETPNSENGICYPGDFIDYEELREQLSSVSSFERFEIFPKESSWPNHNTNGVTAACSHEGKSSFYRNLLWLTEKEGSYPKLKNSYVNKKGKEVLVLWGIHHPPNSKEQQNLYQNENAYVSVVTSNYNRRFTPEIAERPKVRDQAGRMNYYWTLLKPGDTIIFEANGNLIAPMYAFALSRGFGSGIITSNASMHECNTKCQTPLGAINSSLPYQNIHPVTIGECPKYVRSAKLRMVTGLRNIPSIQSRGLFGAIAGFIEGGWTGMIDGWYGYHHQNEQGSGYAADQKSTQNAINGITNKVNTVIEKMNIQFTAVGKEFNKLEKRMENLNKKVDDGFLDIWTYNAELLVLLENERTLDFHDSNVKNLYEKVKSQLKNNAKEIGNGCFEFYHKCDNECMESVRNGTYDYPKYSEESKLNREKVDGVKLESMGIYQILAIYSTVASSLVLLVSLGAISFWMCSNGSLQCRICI

Chain of Neuraminidase (Influenza A virus (A/Puerto Rico/8/1934(H1N1))) (P03468 whole entry): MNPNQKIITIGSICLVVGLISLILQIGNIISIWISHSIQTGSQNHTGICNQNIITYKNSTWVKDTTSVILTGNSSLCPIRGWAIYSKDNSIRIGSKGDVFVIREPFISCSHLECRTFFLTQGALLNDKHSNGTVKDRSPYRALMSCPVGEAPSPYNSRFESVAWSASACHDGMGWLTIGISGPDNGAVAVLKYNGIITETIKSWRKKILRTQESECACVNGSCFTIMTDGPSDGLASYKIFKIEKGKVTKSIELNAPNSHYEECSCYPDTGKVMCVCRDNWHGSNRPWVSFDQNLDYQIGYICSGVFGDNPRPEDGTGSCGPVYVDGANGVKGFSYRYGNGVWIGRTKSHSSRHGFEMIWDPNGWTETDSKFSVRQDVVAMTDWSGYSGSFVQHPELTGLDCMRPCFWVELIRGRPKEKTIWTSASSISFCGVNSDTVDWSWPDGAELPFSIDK
Chain of Polymerase basic protein 2 (Influenza A virus (strain A/Puerto Rico/8/1934 H1N1)) (P03428 whole entry, looked up): as the sequence (P03428 whole entry) above

`O=c1oc2cc(O)cc(O)c2c2ccccc12`: in data set [1], the affinity, expressed as Kd, was 3.6 µM.
With `CCC(CC)[C@H](NC(C)=O)[C@@H]1[C@H](O)[C@@H](C(=O)O)C[C@H]1NC(=N)N`, the inhibition result in data set [2] is “inactive”.
As for `C=C1[C@H](O)[C@@]2(C(=O)N1OC)/C(=C\CC)C=CC(=O)[C@H]2O`, the inhibition entry in [3] and in data set [14] was “inactive” in each case. Further, the IC50 in [4] was greater than 50 µM; in data set [5] it was 21 µM; in [8], greater than 50 µM; in data set [9], greater than 50 µM; in [11] it was greater than 50 µM; in data set [13], greater than 50 µM. For the same molecule, the minimal inhibitory concentration (MIC) in data set [6], in data set [7], in data set [10] and in [12] was greater than 100 µg/mL in each case.
Turning to `CC/C=C1/C=CC(=O)[C@@H](O)[C@]12C(=O)N(OC)[C@@](C)(OC)[C@@H]2O`, the inhibition result in [3], in data set [22], in data set [14] and in data set [30] was “inactive” throughout. Besides, the IC50 in data set [4] was greater than 50 µM; in data set [5] it was 1.6 µM; in data set [15], 1.7 µM; in data set [8], greater than 50 µM; in [9], greater than 50 µM; in [11], greater than 50 µM. The figures for the half-inhibitory concentration (IC50) in data set [24], in data set [13] and in [26] were 4.1 µM, greater than 50 µM and 5.5 µM, respectively. The MIC in data set [6], in data set [7], in [10] and in data set [12] was greater than 100 µg/mL each time. In data set [1], the Kd is 0.077 µM. The inhibition result in data set [2] was “Active”. Further, the outcome in data set [16], in data set [18], in data set [19] and in [27] was Active. For the same molecule, the inhibition result in data set [17] was “Dose-dependent effect”. In addition, the Activity entry in [20], in data set [21], in data set [23] and in [28] was “Dose-dependent effect” each time. Besides, the result in data set [25] was inactive. The CC50 in data set [29] was greater than 200 µM.

The term Kd denotes the constant that tells how readily two partners part at equilibrium. Low values mean tighter binding, high ones weaker binding. The term IC50 denotes the point on the concentration scale where inhibition reaches its midpoint. As a reminder, the MIC is the smallest concentration in the dilution series that meets the test's criterion for growth inhibition. Read a low MIC as a more susceptible organism. For orientation: CC50 means the concentration at which the toxic effect on the cells reaches its halfway point. A high value points to better tolerance by the cells.
